# Experiments:
# Format in all cases: functional, Homo sapiens
# [1] = test system: SW480; test: Cell cycle arrest in SW480 cells by accumulation at G2/M phase at 50 uM after 24 hrs by propidium iodide staining
# How it was run: (§1)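 SW480 human colorectal cancer cells (ATCC) grown in DMEM with 10% FBS, penicillin/streptomycin in 60 mm dishes; medium replenished at 80% confluence. Monolayers exposed 24 h to 0, 25, 50, 75 or 100 µM (DMSO stock, 0.1% DMSO final). Adherent plus floating cells fixed in PBS-methanol (1:2) ≥18 h at 4 °C, stained 30 min with 50 µg/mL PI plus RNase A.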
# [2] = test system: SW480; test: Cell cycle arrest in SW480 cells by accumulation at G2/M phase at 75 uM after 24 hrs by propidium iodide staining; how it was run: as §1
# [3] = test system: SW480; test: Cell cycle arrest in SW480 cells by accumulation at G2/M phase at 100 uM after 24 hrs by propidium iodide staining; how it was run: as §1
# [4] = test system: SW480; test: DNA damage assessed as accumulation in subG1 level of cell cycle arrest in SW480 cells at 25 uM after 24 hrs by propidium iodide staining; how it was run: as §1
# [5] = test system: SW480; test: DNA damage assessed as accumulation in subG1 level of cell cycle arrest in SW480 cells at 50 uM after 24 hrs by propidium iodide staining; how it was run: as §1
# [6] = test system: SW480; test: DNA damage assessed as accumulation in subG1 level of cell cycle arrest in SW480 cells at 75 uM after 24 hrs by propidium iodide staining; how it was run: as §1
# [7] = test system: SW480; test: DNA damage assessed as accumulation in subG1 level of cell cycle arrest in SW480 cells at 100 uM after 24 hrs by propidium iodide staining; how it was run: as §1
# [8] = test system: SW480; test: Cell cycle arrest in SW480 cells by accumulation at G1 phase at 25 uM after 24 hrs by propidium iodide staining; how it was run: as §1
# [9] = test system: SW480; test: Cell cycle arrest in SW480 cells by accumulation at G1 phase at 50 uM after 24 hrs by propidium iodide staining; how it was run: as §1
# [10] = test system: SW480; test: Cell cycle arrest in SW480 cells by accumulation at G1 phase at 75 uM after 24 hrs by propidium iodide staining; how it was run: as §1
# [11] = test system: SW480; test: Cell cycle arrest in SW480 cells by accumulation at G1 phase at 100 uM after 24 hrs by propidium iodide staining; how it was run: as §1
# [12] = test system: SW480; test: Cell cycle arrest in SW480 cells by accumulation at S phase at 25 uM after 24 hrs by propidium iodide staining; how it was run: as §1
# [13] = test system: SW480; test: Cell cycle arrest in SW480 cells by accumulation at S phase at 50 uM after 24 hrs by propidium iodide staining; how it was run: as §1
# [14] = test system: SW480; test: Cell cycle arrest in SW480 cells by accumulation at S phase at 75 uM after 24 hrs by propidium iodide staining; how it was run: as §1
# [15] = test system: SW480; test: Cell cycle arrest in SW480 cells by accumulation at S phase at 100 uM after 24 hrs by propidium iodide staining; how it was run: as §1
# [16] = test system: SW480; test: Cell cycle arrest in SW480 cells by accumulation at G2/M phase at 25 uM after 24 hrs by propidium iodide staining; how it was run: as §1
Structure (SMILES),Activity [1],Activity [2],Activity [3],Activity [4],Activity [5],Activity [6],Activity [7],Activity [8],Activity [9],Activity [10],Activity [11],Activity [12],Activity [13],Activity [14],Activity [15],Activity [16]
CCCCCCCCCCCCC/C=C1/C(=O)O[C@@](C)(OC)[C@@H]1O [SUBAMOLIDE B],16.9%,20.8%,16.6%,6.6%,23.7%,47.2%,71%,47.7%,44.2%,45.8%,46%,46%,38.8%,33.4%,37.4%,6.4%
C=C1C=C(C(CCCCCCCCCCCCCC)OC)C(=O)O1 (stereo not drawn) [SUBAMOLIDE C],11.3%,12.4%,19.3%,6.1%,11%,34.6%,38.8%,44.4%,47.6%,44.5%,47.8%,45.8%,41.2%,43.1%,33%,9.8%
CCCCCCCCCCCCC/C=C(/C(=O)OC)[C@H](O)C(C)=O [SECOSUBAMOLIDE],11.4%,12.8%,17.6%,–,9.1%,23.4%,51.8%,47.1%,47.9%,49%,47.9%,39.5%,40.6%,38.3%,34.5%,13.4%
CCCCCCCCCCCCC/C=C1\C(=O)O[C@@](C)(OC)[C@@H]1O [SUBAMOLIDE A],12.8%,13%,17.7%,8.5%,25.4%,27.3%,64.4%,48.2%,46.3%,45%,52.6%,39.6%,41%,42%,29.8%,12.2%

# Source: ChEMBL document CHEMBL1139209, “Cytotoxic constituents of the stems of Cinnamomum subavenium” (2007)
